Hck Nef HTS: inhibitors of human Hck kinase activated by Nef. Recombinant Hck-YEEI plus Nef, Z-Lyte FRET kinase assay. AID 463187. 220,000 tested, 0.68% active. P08631. inhibition, % at 20 µM;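 active = Hck-Nef kinase inhibition above about 50%, limit read from the data; inactive = inhibition below that limit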;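 also: 0% = DMSO with Hck plus Nef and 100% = Hck alone without Nef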
RanGTP-Imp inh: disruptors of Ran-importin-beta complex formation – biochemical, FRET, CFP-Ran, YFP-importin-beta, homogeneous, primary screen; 300,000 tested, 1.1% active; cell-free CFP-Ran/YFP-importin-beta FRET ratio; inhibition, % (concentration not given with the values);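 active = more than half of the replicate wells show a fall in the fluorescence ratio signal beyond about 16%, limit read from the data, passing the limit was not always enough; inconclusive = exactly half of the replicate wells pass the set limit; inactive = fewer than half of replicates pass the limit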;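 also: 0% = DMSO wells and 100% = Ran loaded with GDP instead of GTP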
Runt-CBFb FRET: inhibitors of human RUNX1 Runt domain binding to CBFb | Q01196+Q13951 | Cerulean-Runt/Venus-CBFb FRET ratio 530/480, 1 h | inhibition, % at 20 µM | 220,000 tested, 0.46% active | AID 1496;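 active = inhibition over about 50% at 20 µM in the single-dose screen, limit read from the data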;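 also: 0% = DMSO wells and 100% = excess unlabeled CBFb competitor control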
Target sequence (Q01196 whole entry, looked up, the tested form may be a part): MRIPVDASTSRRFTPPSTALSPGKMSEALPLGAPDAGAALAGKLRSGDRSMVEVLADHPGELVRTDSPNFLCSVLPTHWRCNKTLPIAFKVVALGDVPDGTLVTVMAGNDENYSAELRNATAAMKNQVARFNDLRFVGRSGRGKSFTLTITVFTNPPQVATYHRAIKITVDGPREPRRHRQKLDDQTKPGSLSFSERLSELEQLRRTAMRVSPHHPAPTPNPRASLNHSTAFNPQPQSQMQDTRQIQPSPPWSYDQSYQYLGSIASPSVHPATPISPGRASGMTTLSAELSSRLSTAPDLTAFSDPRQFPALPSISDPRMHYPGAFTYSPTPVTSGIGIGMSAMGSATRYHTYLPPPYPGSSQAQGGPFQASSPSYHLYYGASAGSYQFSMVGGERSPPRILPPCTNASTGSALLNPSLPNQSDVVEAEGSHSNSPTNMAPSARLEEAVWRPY
Target sequence (Q13951 whole entry, looked up, the tested form may be a part): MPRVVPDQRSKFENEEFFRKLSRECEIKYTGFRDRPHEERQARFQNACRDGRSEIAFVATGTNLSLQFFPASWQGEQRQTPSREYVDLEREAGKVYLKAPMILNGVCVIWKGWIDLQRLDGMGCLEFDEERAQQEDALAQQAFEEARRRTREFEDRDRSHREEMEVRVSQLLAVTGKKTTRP
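Buffer or medium: Tris pH 7.5 buffer with BSA. Assay system: Cerulean-labeled Runt domain protein. Amount: each fluorescent fusion protein 100 nM. Read-out basis: loss of energy transfer signal. Incubation: 1 h compound exposure, room temperature. Probe or stimulus: Venus-CBFb binding partner, 100 nM. Detection: FRET, excitation 422 nm, emission at 530 and 480 nm.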
Runt-SMMHC FRET: blocks binding of human RUNX1 Runt domain to CBFb-SMMHC | Q01196+Q13951 | Cerulean-Runt/Venus-CBFb-SMMHC FRET ratio 530/480, 1 h | inhibition, % at 20 µM | 220,000 tested, 0.74% active;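 active = mean inhibition across duplicate retests at 20 µM reaching about 50%, limit read from the data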;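 also: 0% = DMSO wells and 100% = wells with excess untagged CBFb-SMMHC; inhibitors lower the FRET ratio by blocking Runt binding to CBFb-SMMHC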
Hck-Nef confirm: Hck-Nef kinase inhibition, confirmation. 1,300 tested, 28% active. AID 463188. shares compounds with Hck Nef HTS. calls only at 10 µM. Recombinant Hck-YEEI:Nef, Z-Lyte FRET kinase assay;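 active = average inhibition of at least 50%, with Z-scores no higher than 3 in both the phospho-tyrosine peptide and fluorescence counterscreens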
* hit, by the source's call; i = inactive; ? = inconclusive; . = no result shown; + = active, no number. This is a sample that favours compounds with a hit; in the whole collection about 1.9% have one here.

SMILES | Hck Nef HTS | RanGTP-Imp inh | Runt-CBFb FRET | Runt-SMMHC FRET | Hck-Nef confirm
O=C(c1cc2c(ccc3ccccc32)oc1=O)N1CCCC1 | 6.3 | -0.1 | 5.2 | 12.3 | .
COC(=O)c1c(NC(=O)C2CC2)sc2c1CCCC2 | 0.3 | -3.1 | -1.8 | 1.0 | .
CC(C)C(NS(=O)(=O)c1ccccc1)C(=O)N1CCCC1 (stereo unspecified) | . | 9.7 | . | . | .
NC(=S)N/N=C/c1coc2c(ccc3ccccc32)c1=O | 61.4* | -3.5 | 0.4 | -1.1 | +
N=C1S/C(=C\c2ccc(-c3cccc(Cl)c3)o2)C(=O)N1c1nccs1 | 50.8* | -13.4 | 40.2 | 12.0 | i
O=C(Nc1ccc(-c2nnn(CC(=O)N3CCN(C(=O)c4ccco4)CC3)n2)cc1)c1ccccc1F | 19.8 | 1.2 | -0.6 | -5.2 | .
COc1ccc(-c2csc(NC(=S)NC(=O)/C=C/c3ccco3)n2)cc1Br | 78.4* | -4.0 | 0.2 | -4.6 | i
CC(C)Cn1c(CCNC(=O)c2ccco2)nc2ccccc21 | . | 3.8 | . | . | .
Cc1sc2ncn(CC(=O)NCC(=O)N3CCN(c4ccc(F)cc4)CC3)c(=O)c2c1C | . | 9.0 | . | . | .
Cc1ccc([N+](=O)[O-])cc1N=Nc1c(-c2ccc([N+](=O)[O-])cc2)[nH]n(C(N)=S)c1=O | 81.7* | 8.2 | -1.1 | -15.9 | +
O=C(Nc1nc2ccsc2c(=O)s1)c1ccco1 | 64.7* | 3.6 | 8.0 | 15.9 | i
Nc1cc(C(=O)O)c(N)c2c1C(=O)c1ccccc1C2=O | 62.0* | -10.6 | -2.7 | -12.0 | i
O=C(CN1C(=O)c2ccccc2S1(=O)=O)NCCSCc1c(F)cccc1Cl | . | -3.6 | . | . | .
COC(=O)c1sc(NC(=O)/C=C/c2ccccc2Cl)nc1C | 66.2* | -6.2 | -2.4 | -5.4 | i
COCCCn1c(=NC(C)=O)c(C#N)cc2c(=O)n3cccc(C)c3nc21 | 38.6 | 81.8* | 57.1* | 81.7* | .
O=C(CCc1ccccc1)c1c(O)cc(O)cc1O | 68.5* | -1.4 | 2.2 | 2.8 | i
CC1OC23CCCCC2C(C#N)(C(=N)O3)C1(C#N)C#N (stereo unspecified) | 4.5 | 7.6 | 27.2 | 38.2 | .
COc1ccc(S(=O)(=O)NCc2cccnc2)cc1C(=O)Nc1ccccc1 | . | -1.4 | . | . | .
CC1CN(CCC(=O)Nc2ccc3c(c2)OCO3)CC(C)O1 (stereo unspecified) | 0.2 | -1.4 | 0.0 | 2.3 | .
COc1ccc(S(=O)(=O)N2CCCCC2)cc1C(=O)N1CCCC1 | . | 1.5 | . | . | .
CC(=O)Nc1sc(N/N=C/c2ccc(C)cc2)nc1-c1ccc(C)cc1 | 59.6* | -1.7 | 3.7 | -3.6 | i
O=C(COc1ccccc1Cl)Nc1ccc(C(=O)N2CCCCC2)cc1 | . | -2.5 | . | . | .
CC(OC(=O)/C(C#N)=C/c1ccc(N(C)C)cc1)C(=O)N(C)Cc1ccccc1 (stereo unspecified) | . | 80.9* | . | . | .
Cc1cc(N2CCN(C3CCCC3)CC2)n2c(nc3ccccc32)c1C#N | 11.2 | 7.4 | 31.7 | 53.1* | .
O=c1cc(-c2ccccc2Cl)oc2cc(O)cc(O)c12 | 2.0 | -0.1 | -3.3 | -1.6 | .
SMILES | Hck Nef HTS | RanGTP-Imp inh | Runt-CBFb FRET | Runt-SMMHC FRET | Hck-Nef confirm
COc1ccccc1CNC(=O)CCN1C(=O)c2ccccc2C1=O | . | 0.1 | . | . | .
Cc1cc(C)c2c(c1)/C(=N\N=c1\sc3ccccc3n1C)C(=O)N2 | 50.6* | 3.1 | -10.9 | -14.2 | i
Cc1nc(-c2nc(-c3c(C(=O)NNC(=O)Nc4cccc(Cl)c4)noc3C)cs2)cs1 | 21.2 | 5.6 | 3.1 | 19.8 | .
CCOC(=O)c1nn(-c2ccc(F)cc2)c(=O)cc1OCC(=O)N1CCN(c2ccccc2)CC1 | . | -5.4 | . | . | .
COC(=O)c1sc(-c2ccc(C(C)(C)C)cc2)cc1NC(=O)c1ccccc1C(=O)O | 81.7* | 0.3 | -12.1 | -10.6 | +
CCn1c(=O)n(CC)c2cc(N3CCCC3)c(NC(=O)c3ccc(C)c([N+](=O)[O-])c3)cc21 | . | -1.8 | . | . | .
CCCCc1cc(=O)oc2c(CN3CCCC3)c(O)ccc12 | 96.7* | 8.1 | 33.9 | 94.8* | i
COc1ccc(CNC(=O)C(C#N)c2nc3ccccc3nc2N2CCCC2)cc1 (stereo unspecified) | -0.5 | ? | 9.4 | 47.7 | .
COc1ccc2oc(=O)c(C(=O)Nc3ccccc3O)cc2c1 | 15.8 | -2.9 | 0.7 | -8.3 | .
CS(=O)(=O)N1CCN(c2ccc([N+](=O)[O-])c(NCc3ccccc3)c2)CC1 | 1.6 | 1.5 | -3.6 | -8.7 | .
COc1cc(CC(=O)OCC(=O)N2CCCCC2)cc(OC)c1OC | . | 2.4 | . | . | .
Cc1cccc2c(SCC(=O)NCC3CCCO3)nc(-c3ccc(F)cc3)nc12 (stereo unspecified) | 87.9* | 0.5 | 0.7 | 0.1 | i
O=C(NCCN1CCOCC1)c1ccc2ccccc2n1 | -9.3 | -2.2 | 3.7 | -0.9 | .
COc1ccc(/C=C2\SC(=O)N(CC(=O)NCCCn3ccnc3)C2=O)cc1 | . | 2.6 | . | . | .
Cn1c(N/N=C2\CCCc3ccccc32)nc2c1c(=O)n(Cc1ccc(F)cc1)c(=O)n2C | 56.3* | 5.3 | -1.6 | -0.3 | i
COC(=O)CCCC1=CC2=CC(=O)C(C)(OC(=O)c3cccs3)C(=O)C2=CN1Cc1ccc2c(c1)OCO2 (stereo unspecified) | 52.6* | 0.1 | 1.4 | 0.5 | i
COC(=O)C1=CN(CCCN2CCCC2=O)C=C(C(=O)OC)C1c1ccccc1C(F)(F)F | 85.5* | 115.8* | 10.3 | -15.6 | .
COc1ccc(C(=O)Nc2ccccc2-c2nnn(CC(=O)Nc3ccc4c(c3)OCCO4)n2)cc1 | 59.5* | -0.4 | -1.7 | -0.1 | i
Cc1cc(C)c(Cn2cnc3ccccc32)c(C)c1 | 5.8 | -1.3 | -1.1 | -2.1 | .
Clc1ccccc1-c1ncc2ccccn12 | 1.9 | 1.2 | 0.6 | 9.6 | .
Cc1cc(C)cc(Oc2nc3ccccn3c(=O)c2/C=C(\C#N)C(=O)NC2CCS(=O)(=O)C2)c1 (stereo unspecified) | 19.6 | ? | 88.1* | 60.2* | .
O=c1oc2ccccc2c2c1SC(C(F)(F)F)C2 (stereo unspecified) | -0.6 | -2.5 | 0.9 | -1.9 | .
O=c1[nH][nH]cc1C=Nc1ccc(Oc2ccccc2)cc1 | 163.8* | -1.6 | -1.0 | -3.0 | +
Cc1ccccc1-c1nc(-c2ccc(NC(=O)c3ccc4c(c3)OCO4)cc2)no1 | 13.9 | -2.4 | 2.7 | -1.3 | .
N#CC1=C(N)SC(N)=C(C#N)C1c1c(Cl)cccc1Cl | 14.0 | 9.9 | 15.4 | 43.3 | .
O=C1CN(S(=O)(=O)c2ccc([N+](=O)[O-])cc2)CC(=O)N1 | . | 3.5 | . | . | .
CC(C#N)(Cc1ccccc1)Nc1ccccc1 (stereo unspecified) | . | -1.2 | . | . | .
O=C(Nc1ccc2c(c1)OCCO2)c1cc(-c2ccccn2)nc2ccc(Br)cc12 | 78.1* | 6.5 | 0.3 | -9.7 | i
NC(=O)NC(Cc1ccccc1)C(=O)NCCCSc1ccccc1 (stereo unspecified) | . | 0.4 | . | . | .

Source: PubChem BioAssay (several laboratories)
